The target of one assay is Cathepsin B (Bos taurus) (UniProt P07688). As to the kind of experiment: Evaluated for second-order rate constants for the inactivation of mammalian lysosomal cathepsin B.
Assay [1] has as its target Procathepsin L (Homo sapiens) (UniProt P07711). The assay is described as follows: Evaluated for second-order rate constants for the inactivation of mammalian lysosomal cathepsin L.
Assay [2] concerns the target T1, Papain (Carica papaya) (UniProt P00784).
T1 sequence (whole entry): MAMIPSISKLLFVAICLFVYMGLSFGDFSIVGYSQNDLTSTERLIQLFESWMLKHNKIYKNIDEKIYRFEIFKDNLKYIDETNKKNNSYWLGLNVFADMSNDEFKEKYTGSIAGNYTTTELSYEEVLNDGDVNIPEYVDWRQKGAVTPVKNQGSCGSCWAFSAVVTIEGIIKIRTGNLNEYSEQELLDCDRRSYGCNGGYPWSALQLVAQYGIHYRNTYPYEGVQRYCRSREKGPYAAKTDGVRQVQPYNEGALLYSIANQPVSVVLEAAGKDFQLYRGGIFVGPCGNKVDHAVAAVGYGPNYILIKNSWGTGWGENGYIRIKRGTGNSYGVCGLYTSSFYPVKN
As to the kind of experiment: Second-order rate constants for the inactivation of papain (vacuolar plant enzyme). In short, it runs like this:
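Papain with L-BAPA (405 nm) in 50 mM phosphate pH 6.5, 5 mM EDTA, 5 mM cysteine, or with Z-Phe-Arg-AMC in phosphate pH 6.5 with DTT, EDTA, Brij 35; 25 °C. kobs at 3–7 inhibitor concentrations, continuous or dilution assay; k2nd = ki/Ki, or from linear kobs vs [I] when unsaturated; substrate-corrected (Km 2.5 mM L-BAPA, 0.09 mM Z-Phe-Arg-AMC).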

Another assay deals with T2, Pro-cathepsin H (Homo sapiens, UniProt P09668).
T2 sequence (P09668 whole entry): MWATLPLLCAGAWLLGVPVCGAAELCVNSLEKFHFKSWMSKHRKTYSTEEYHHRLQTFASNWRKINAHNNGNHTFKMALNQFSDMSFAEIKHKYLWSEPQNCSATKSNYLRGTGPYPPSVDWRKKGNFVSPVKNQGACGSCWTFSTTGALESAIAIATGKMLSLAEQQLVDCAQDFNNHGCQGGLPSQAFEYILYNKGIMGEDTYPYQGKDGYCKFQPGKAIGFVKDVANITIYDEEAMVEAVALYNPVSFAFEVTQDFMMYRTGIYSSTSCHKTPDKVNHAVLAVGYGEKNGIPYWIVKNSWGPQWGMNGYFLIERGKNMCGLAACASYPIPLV
As to the kind of experiment: Inhibition constant for the non time dependent inhibition of cathepsin H.

In assay [3] the target is T3, Calpain-2 catalytic subunit (Sus scrofa, UniProt P43367).
T3 sequence (P43367 whole entry): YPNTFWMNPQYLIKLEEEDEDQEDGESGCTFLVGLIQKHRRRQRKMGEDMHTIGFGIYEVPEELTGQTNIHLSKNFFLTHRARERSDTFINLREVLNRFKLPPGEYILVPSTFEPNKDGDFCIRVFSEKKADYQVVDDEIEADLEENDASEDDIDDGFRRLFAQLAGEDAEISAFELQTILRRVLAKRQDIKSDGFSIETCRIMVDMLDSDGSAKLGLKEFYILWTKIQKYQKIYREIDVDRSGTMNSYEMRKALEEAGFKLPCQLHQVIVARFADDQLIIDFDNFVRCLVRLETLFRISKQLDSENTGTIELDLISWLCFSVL
The assay is described as follows: Inhibition constant for the non time dependent inhibition of Calpain 2. A digest of the protocol: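 Calpain I or II with Suc-Leu-Tyr-AMC in 50 mM Tris pH 7.5, 5 mM CaCl2, 2.5 mM EDTA, 2.5 mM DTT. Enzyme preincubated in buffer 30 min, assayed at 25 °C, fluorescence 460 nm (excitation 380 nm). Ki from Dixon plots, corrected to zero substrate with Km 0.4 mM (calpain I) or 0.22 mM (calpain II).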

For assay [4], the target named is T1, Papain (Carica papaya). As to the kind of experiment: Second-order rate constants for the inactivation of papain (vascular plant enzyme); no inhibition.
Assay [5] deals with T1, Papain (Carica papaya). The assay is described as follows: Second-order rate constants for the inactivation of papain at pH 8(vascular plant enzyme). In short, it runs like this:
(§1)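 Papain (0.5 mg mL-1) with 1.4–1.5 mM L-BAPA, read at 405 nm, 25 °C. Buffers: 50 mM citrate for pH 4–6, phosphate for pH 6–8, borate for pH 8–9. kobs came from continuous or dilution assays at 3–7 inhibitor concentrations. k_i/K_i came from a hyperbolic or linear fit, corrected to zero substrate (Km 2.5 mM).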

Assay [6] addresses T1, Papain (Carica papaya). As to the kind of experiment: Second-order rate constants for the inactivation of papain at pH 6.5(vascular plant enzyme). In short, it runs like this:
as §1

The target of assay [7] is T1, Papain (Carica papaya). The assay is described as follows: Second-order rate constants for the inactivation of papain at pH 4 (vascular plant enzyme). A digest of the protocol:
as §1

The values below come from ChEMBL document CHEMBL1132578, “New peptidic cysteine protease inhibitors derived from the electrophilic alpha-amino acid aziridine-2,3-dicarboxylic acid” (J Med Chem, 1999).

Activity calls are given as the source filed them. No cut-off for these calls is given here.

Sequence of Procathepsin L (Homo sapiens) (P07711 114-333 limits assumed): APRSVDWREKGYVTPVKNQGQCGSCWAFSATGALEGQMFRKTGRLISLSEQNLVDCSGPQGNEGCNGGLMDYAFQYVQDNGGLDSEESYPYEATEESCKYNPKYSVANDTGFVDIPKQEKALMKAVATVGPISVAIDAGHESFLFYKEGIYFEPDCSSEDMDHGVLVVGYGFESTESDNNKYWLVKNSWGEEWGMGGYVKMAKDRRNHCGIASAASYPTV

In the case of `CCOC(=O)[C@H]1[C@H](C(=O)OCC)N1C(=O)C(Cc1ccccc1)NC(=O)OC(C)(C)C` (single isomer, unassigned), the ki/Ki at Cathepsin B (Bos taurus) came to 0.3 M⁻¹ s⁻¹; in assay [1] it was 0.267 M⁻¹ s⁻¹; at Papain (Carica papaya) [2] it was 0.7 M⁻¹ s⁻¹.

As for `CCOC(=O)C1C(C(=O)OCc2ccccc2)N1C(=O)[C@H](Cc1ccccc1)NC(=O)OC(C)(C)C` (some centres undefined), the ki/Ki at Papain (Carica papaya) [2] came out at 1.27 M⁻¹ s⁻¹.

`CC(C)CCNC(=O)C(CC(C)C)NC(=O)[C@@H]1N[C@H]1C(=O)O` (single isomer, unassigned) returned a ki/Ki at Papain (Carica papaya) [2] of 0.167 M⁻¹ s⁻¹.

In the case of `CC(C)CCNC(=O)[C@H](CC(C)C)NC(=O)[C@H]1N[C@@H]1C(=O)O`, the ki/Ki on Papain (Carica papaya) [2] was 0.167 M⁻¹ s⁻¹.

As to `CCOC(=O)C1C(C(=O)OCc2ccccc2)N1C(=O)CNC(=O)[C@H](CC(C)C)NC(=O)OC(C)(C)C` (some centres undefined), the ki/Ki was found to be 4 M⁻¹ s⁻¹ on Cathepsin B (Bos taurus), 53.9 M⁻¹ s⁻¹ in [1] and 2.48 M⁻¹ s⁻¹ at Papain (Carica papaya) [2].

As for `CCOC(=O)[C@H]1[C@H](C(=O)N[C@@H](CC(C)C)C(=O)OCc2ccccc2)N1C(=O)[C@H](Cc1ccccc1)NC(=O)OC(C)(C)C`, the figures for the Ki (on Pro-cathepsin H; in assay [3]) were 137 µM and 42 µM, respectively. In addition, the ki/Ki on Cathepsin B (Bos taurus) was 4.28 M⁻¹ s⁻¹; in [1], 5.23 M⁻¹ s⁻¹; on Papain (Carica papaya) [2] it was 3.75 M⁻¹ s⁻¹.

`CCOC(=O)C1NC1C(=O)N[C@@H](CC(C)C)C(=O)NCCC(C)C` (some centres undefined) gave a ki/Ki at Papain (Carica papaya) [2] of 3 M⁻¹ s⁻¹.

Turning to `CCOC(=O)C1C(C(=O)OCc2ccccc2)N1C(=O)[C@H](C)NC(=O)[C@H](Cc1ccccc1)NC(=O)OC(C)(C)C` (some centres undefined), the ki/Ki came to 7.38 M⁻¹ s⁻¹ on Cathepsin B (Bos taurus), 4.68 M⁻¹ s⁻¹ in [1] and 20.5 M⁻¹ s⁻¹ at Papain (Carica papaya) [2].

`CCOC(=O)[C@H]1[C@H](C(=O)OCC)N1C(=O)[C@H](Cc1ccccc1)NC(=O)C(C)NC(=O)OCc1ccccc1` (single isomer, unassigned): the ki/Ki at Cathepsin B (Bos taurus) is 0.367 M⁻¹ s⁻¹; in [1], 0.55 M⁻¹ s⁻¹; at Papain (Carica papaya) [2], 0.35 M⁻¹ s⁻¹.

On Papain (Carica papaya) [2], `CCOC(=O)C1NC1C(=O)N[C@H](CC(C)C)C(=O)NCCC(C)C` (some centres undefined) yielded a ki/Ki of 55 M⁻¹ s⁻¹.

On to `CCOC(=O)[C@H]1[C@H](C(=O)N[C@@H](CC(C)C)C(=O)N2CCCC2C(=O)OCc2ccccc2)N1C(=O)[C@H](Cc1ccccc1)NC(=O)OC(C)(C)C` (some centres undefined), for which the ki/Ki turned out to be 32.3 M⁻¹ s⁻¹ on Cathepsin B (Bos taurus), 98.3 M⁻¹ s⁻¹ in [1] and 12.8 M⁻¹ s⁻¹ on Papain (Carica papaya) [2].

Molecule `CCOC(=O)[C@@H]1N[C@H]1C(=O)N[C@@H](CC(C)C)C(=O)O` had a ki/Ki at Papain (Carica papaya) [2] of 1.05 M⁻¹ s⁻¹.

With `CC[C@H](C)C(NC(=O)[C@@H]1N[C@H]1C(=O)NCC(C)C)C(=O)N1CCCC1C(=O)O` (single isomer, unassigned), the ki/Ki on Cathepsin B (Bos taurus) stood at 13 M⁻¹ s⁻¹; in [1], 50 M⁻¹ s⁻¹. Moreover, the ki/Ki entry at Papain (Carica papaya) [4] is “inactive”.

Turning to `CCOC(=O)[C@@H]1[C@@H](C(=O)N[C@@H](CC(C)C)C(=O)OCc2ccccc2)N1C(=O)[C@H](Cc1ccccc1)NC(=O)OC(C)(C)C`, the Ki on Pro-cathepsin H came out at 93 µM. Besides, the results for the ki/Ki (on Cathepsin B (Bos taurus); in assay [1]; at Papain (Carica papaya) [2]) were 2.03 M⁻¹ s⁻¹, 3.65 M⁻¹ s⁻¹ and 2.85 M⁻¹ s⁻¹, respectively.

Turning to `CCOC(=O)[C@@H]1[C@@H](C(=O)N[C@@H](CC(C)C)C(=O)N2CCCC2C(=O)OCc2ccccc2)N1C(=O)[C@H](Cc1ccccc1)NC(=O)OC(C)(C)C` (some centres undefined), the ki/Ki on Cathepsin B (Bos taurus) came out at 7.5 M⁻¹ s⁻¹; at Papain (Carica papaya) [2] it was 5.35 M⁻¹ s⁻¹.

As to `CCOC(=O)[C@@H]1[C@@H](C(=O)OCC)N1C(=O)[C@H](C)NC(=O)[C@@H](Cc1ccccc1)NC(=O)OC(C)(C)C`, the ki/Ki came out at 7.58 M⁻¹ s⁻¹ on Cathepsin B (Bos taurus), 7.82 M⁻¹ s⁻¹ in [1] and 22.8 M⁻¹ s⁻¹ at Papain (Carica papaya) [2].

Turning to `CCOC(=O)[C@H]1N[C@@H]1C(=O)N[C@@H](CC(C)C)C(=O)N1CCC[C@H]1C(=O)OCc1ccccc1`, the results for the ki/Ki (on Cathepsin B (Bos taurus); in assay [1]; at Papain (Carica papaya) [2]) were 6.75 M⁻¹ s⁻¹, 35.7 M⁻¹ s⁻¹ and 3.78 M⁻¹ s⁻¹, respectively.

With `CCOC(=O)[C@@H]1[C@@H](C(=O)OCC)N1C(=O)[C@H](C)NC(=O)[C@H](Cc1ccccc1)NC(=O)CNC(=O)OCc1ccccc1`, the ki/Ki amounted to 7.02 M⁻¹ s⁻¹ on Cathepsin B (Bos taurus), 5.25 M⁻¹ s⁻¹ in assay [1] and 8.72 M⁻¹ s⁻¹ at Papain (Carica papaya) [2].

With `CCOC(=O)[C@@H]1[C@@H](C(=O)OCC)N1C(=O)[C@H](Cc1ccccc1)NC(=O)[C@H](C)NC(=O)OCc1ccccc1`, the ki/Ki on Cathepsin B (Bos taurus) was 2.08 M⁻¹ s⁻¹; in [1] it was 0.483 M⁻¹ s⁻¹; at Papain (Carica papaya) [2], 2.95 M⁻¹ s⁻¹.

Molecule `CCOC(=O)[C@@H]1[C@@H](C(=O)OCC)N1C(=O)[C@H](C)NC(=O)OC(C)(C)C` had a ki/Ki on Papain (Carica papaya) [2] of 0.717 M⁻¹ s⁻¹.

Regarding `CCOC(=O)C1NC1C(=O)N[C@@H](CC(C)C)C(=O)OCc1ccccc1` (some centres undefined), on Pro-cathepsin H, the Ki is 260 µM. Besides, the ki/Ki on Papain (Carica papaya) [5] stood at 0.4 M⁻¹ s⁻¹; on Cathepsin B (Bos taurus) it was 0.683 M⁻¹ s⁻¹; at Papain (Carica papaya) [6], 2.8 M⁻¹ s⁻¹; in assay [1], 52.2 M⁻¹ s⁻¹; at Papain (Carica papaya) [7] it was 13.1 M⁻¹ s⁻¹; on Papain (Carica papaya) [2], 3.57 M⁻¹ s⁻¹.

As to `CCOC(=O)C1C(C(=O)O)N1C(=O)[C@H](Cc1ccccc1)NC(=O)OC(C)(C)C` (some centres undefined), the ki/Ki at Cathepsin B (Bos taurus) was 20.5 M⁻¹ s⁻¹; in assay [1] it was 3.13 M⁻¹ s⁻¹; on Papain (Carica papaya) [2], 8.42 M⁻¹ s⁻¹.

For `CCOC(=O)C1C(C(=O)OCC)N1C(=O)[C@H](CC(C)C)NC(=O)OCC1c2ccccc2-c2ccccc21` (some centres undefined), the ki/Ki in [1] amounted to 1.65 M⁻¹ s⁻¹; on Papain (Carica papaya) [2] it was 1.08 M⁻¹ s⁻¹.

In the case of `CCOC(=O)[C@@H]1[C@@H](C(=O)OCC)N1C(=O)CNC(=O)CNC(=O)OCc1ccccc1`, the results for the ki/Ki (on Cathepsin B (Bos taurus); in assay [1]; at Papain (Carica papaya) [2]) were 6.48 M⁻¹ s⁻¹, 5.28 M⁻¹ s⁻¹ and 4.95 M⁻¹ s⁻¹, respectively.

The molecule `CCOC(=O)C1NC1C(=O)OCC` (centres undefined) returned a ki/Ki on Papain (Carica papaya) [7] of 1.02 M⁻¹ s⁻¹.
